Legend:
[1] = Therapeutic index, ratio of CC50 for HEK293T cells to IC50 for HIV-1 sub-type-C MJ4 infected in HEK293T cells; type: toxicity, cell-based; conditions: human, read-out: Ratio CC50/IC50
Procedure, shortened: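 HEK293T cells (2 × 10⁴/well) with HSA-formulated compound (5:1 molar), 3-fold dilutions, 48 h at 37 °C. […] IC50 from luciferase after single-cycle infection with HIV-like particles carrying MJ4 subtype C RT/IN, over the noncytotoxic range.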

[2] = Ratio of AUC (0 to 24 hrs) of prodrug to TFV metabolite in C57BL/6 mouse plasma at 10 mg/kg, po measured for 24 hrs by LC-MS/MS analysis; type: ADME, organism-based; conditions: in vivo
Procedure, shortened: (§1)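 Male C57BL/6 mice (8–12 weeks, 20–30 g) got a single gavage of 10 mg/kg in 10% EtOH/90% olive oil, n = 3 per time point with sparse sampling. Retro-orbital blood was taken at 0.25–24 h and plasma spun off. Prodrug and TFV were measured by LC–MS/MS.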

[3] = Prodrug conversion in C57BL/6 mouse liver assessed as Cmax of TFV metabolite at 10 mg/kg, po measured for 24 hrs by LC-MS/MS analysis; type: ADME, organism-based; conditions: in vivo
Procedure, shortened: (§2)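 After a single 10 mg/kg gavage (10% EtOH/90% olive oil) in male C57BL/6 mice, liver, kidney and brain were collected at 1, 4 and 24 h (n = 3 per time point). Tissues were rinsed in ice-cold saline and homogenized in ice-cold PBS pH 7.4 (3× weight for brain, 5× for liver and kidney). Prodrug and TFV were measured by LC–MS/MS; AUC0–24h by the linear trapezoidal rule.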

[4] = Prodrug conversion in C57BL/6 mouse kidney assessed as AUC (0 to 24 hrs) of TFV metabolite at 10 mg/kg, po measured for 24 hrs by LC-MS/MS analysis; type: ADME, organism-based; conditions: in vivo; procedure, shortened: as §2
[5] = Prodrug conversion in C57BL/6 mouse plasma assessed as Tmax of TFV metabolite at 10 mg/kg, po measured for 24 hrs by LC-MS/MS analysis; type: ADME, organism-based; conditions: in vivo; procedure, shortened: as §1
[6] = Prodrug conversion in C57BL/6 mouse kidney assessed as Cmax of TFV metabolite at 10 mg/kg, po measured for 24 hrs by LC-MS/MS analysis; type: ADME, organism-based; conditions: in vivo; procedure, shortened: as §2
[7] = Prodrug conversion in C57BL/6 mouse plasma assessed as AUC (0 to 24 hrs) of TFV metabolite at 10 mg/kg, po measured for 24 hrs by LC-MS/MS analysis; type: ADME, organism-based; conditions: in vivo; procedure, shortened: as §1
[8] = Prodrug conversion in C57BL/6 mouse kidney assessed as Tmax of TFV metabolite at 10 mg/kg, po measured for 24 hrs by LC-MS/MS analysis; type: ADME, organism-based; conditions: in vivo; procedure, shortened: as §2
[9] = Prodrug conversion in C57BL/6 mouse plasma assessed as Cmax of TFV metabolite at 10 mg/kg, po measured for 24 hrs by LC-MS/MS analysis; type: ADME, organism-based; conditions: in vivo; procedure, shortened: as §1
[10] = Clearance in C57BL/6 mouse plasma at 10 mg/kg, po measured for 24 hrs by LC-MS/MS analysis; type: ADME, organism-based; conditions: in vivo; procedure, shortened: as §1
[11] = Prodrug conversion in C57BL/6 mouse liver assessed as Tmax of TFV metabolite at 10 mg/kg, po measured for 24 hrs by LC-MS/MS analysis; type: ADME, organism-based; conditions: in vivo; procedure, shortened: as §2
[12] = Prodrug conversion in C57BL/6 mouse liver assessed as AUC (0 to 24 hrs) of TFV metabolite at 10 mg/kg, po measured for 24 hrs by LC-MS/MS analysis; type: ADME, organism-based; conditions: in vivo; procedure, shortened: as §2
[13] = Ratio of AUC (0 to 24 hrs) of prodrug to TFV metabolite in C57BL/6 mouse liver at 10 mg/kg, po measured for 24 hrs by LC-MS/MS analysis; type: ADME, organism-based; conditions: in vivo; procedure, shortened: as §2
[14] = Clearance in C57BL/6 mouse plasma at 3 mg/kg, iv measured for 8 hrs by LC-MS/MS analysis; type: ADME, organism-based; conditions: in vivo
Procedure, shortened: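 Male C57BL/6 mice got a single 3 mg/kg i.v. dose in 10% PEG-300, 10% Solutol HS-15 and 80% saline, n = 3 per time point. Retro-orbital blood was taken at 0.1–8 h and plasma prodrug measured by LC–MS/MS. AUC0–8h used the trapezoidal rule; Cl = Dose/AUC0–8h.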

[15] = Metabolic stability in human liver microsomes assessed as half life; type: ADME, Microsome
Procedure, shortened: (§3)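 Human liver microsomes (1 mg/mL) in 100 mM potassium phosphate were preincubated with 3 µM test compound (final) at 37 °C for 5 min, then started with NADPH. Duplicate aliquots at 0, 15, 30, 60 and 120 min were quenched in cold MeOH with internal standard and analysed by LC–MS/MS. Values were normalized to 0 min; a no-NADPH control was read at 120 min.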

[16] = Stability in human liver microsomes assessed as compound remaining at 3 uM pretreated for 5 mins followed by NADPH addition measured upto 120 mins by LC-MS/MS analysis; type: ADME, Microsome; conditions: 2.083 h, time < 125 min; procedure, shortened: as §3

For `CCCCCCCCCCCCCCSCCCOP(=O)(O)CO[C@H](C)Cn1cnc2c(N)ncnc21`, the selectivity ratio [1] was > 16700.

With `C[C@H](Cn1cnc2c(N)ncnc21)OCP(=O)(O)OCCCSCCCCCCCCCCC#Cc1ccc(F)cc1` the selectivity ratio [1] was > 10000.

For `C[C@H](Cn1cnc2c(N)ncnc21)OCP(=O)(O)OCCCSCCCCCCCCCCC#Cc1ccccc1`, the selectivity ratio [1] was > 12500.

`CCCCCCCCCCCCCCCCSCCCOP(=O)(O)CO[C@H](C)Cn1cnc2c(N)ncnc21.N` showed a selectivity ratio [1] of 4980, a Ratio [2] of 0.333 and a Cmax [3] of 1440 ng/mL. For the same compound, the AUC [4] was 14600 ng·h/mL, the Tmax [5] was 4 h and the Cmax [6] was 695 ng/mL. It also gave an AUC [7] of 657 ng·h/mL, a Tmax [8] of 4 h and a Cmax [9] of 39.4 ng/mL. The CL [10] was 147 mL/min/kg, the Tmax [11] was 4 h and the AUC [12] was 29100 ng·h/mL. For the same compound, the Ratio [13] was 0.222 and the CL [14] was 147 mL/min/kg.

In the case of `C#CCCCCCCCCCCCCCCSCCCOP(=O)(O)CO[C@H](C)Cn1cnc2c(N)ncnc21`, the selectivity ratio [1] is reported as > 3570.

For `C[C@H](Cn1cnc2c(N)ncnc21)OCP(=O)(O)OCCCSCCCCCCCCCCCSc1ccccc1`, the selectivity ratio [1] was > 594.

Compound `CCCCCCCCCCCCCCCCOCCCOP(=O)(O)CO[C@H](C)Cn1cnc2c(N)ncnc21` [TENOFOVIR EXALIDEX] has a selectivity ratio [1] of 5420.

`C[C@H](Cn1cnc2c(N)ncnc21)OCP(=O)(O)OCCCSCCCCCCCCCCCCCCC(C)(C)C` gave a selectivity ratio [1] of 138.

In the case of `C[C@H](Cn1cnc2c(N)ncnc21)OCP(=O)(O)OCCCOCCCCCCCCCCCCCCCC(F)(F)F.N`, the half-life [15] is reported as 2 h.

With `C[C@H](Cn1cnc2c(N)ncnc21)OCP(=O)(O)OCCCSCCCCCCCCCCCCC#C[Si](C)(C)C` the selectivity ratio [1] was > 4170.

In the case of `CC(C)[Si](C#CCCCCCCCCCCCSCCCOP(=O)(O)CO[C@H](C)Cn1cnc2c(N)ncnc21)(C(C)C)C(C)C`, the selectivity ratio [1] is reported as 224.

In the case of `C[C@H](Cn1cnc2c(N)ncnc21)OCP(=O)(O)OCCCSCCCCCCCCCCCOc1ccc(F)cc1.N`, the selectivity ratio [1] is reported as 6250 and the Stability [16] is reported as 85%.

For `C[C@H](Cn1cnc2c(N)ncnc21)OCP(=O)(O)OCCCSCCCCCCCCCCCOC1CCCCC1`, the selectivity ratio [1] was > 542.

Reference: ChEMBL document CHEMBL6071194, “Building Metabolically Stable and Potent Anti-HIV Thioether-Lipid Analogues of Tenofovir Exalidex: A thorough Pharmacological Analysis” (J Med Chem, 2024)
